Data: ChEMBL document CHEMBL1132429, “Design and synthesis of lipophilic phosphoramidate d4T-MP prodrugs expressing high potency against HIV in cell culture: structural determinants for in vitro activity and QSAR” (J Med Chem, 1999)

How the values were obtained:
[1] = test system: Human immunodeficiency virus 2; experiment: Concentration required to protect CEM/TK cells against the cytopathicity of HIV-2 by 50%; details: Human immunodeficiency virus 2, CEM-TK(-)
[2] = test system: Human immunodeficiency virus 1; experiment: Ratio CC50/EC50 for HIV-1 in CEM/0 cells; format: functional
[3] = Partition coefficient (logD7.0); format: physicochemical; details: octanol/water, pH 7
Procedure, shortened: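 Compound (2 μmol) was dissolved in 1-octanol (10 mL) and read by UV at 265 nm. Equal volumes of this solution and pH 7.0 phosphate buffer were stirred 5 min at 25 °C, then allowed to separate for 5 min. Octanol-phase absorbance at 265 nm was divided by that of the original octanol solution. Each experiment was done at least in triplicate.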

[4] = test system: Human immunodeficiency virus 2; experiment: Concentration required to protect CEM/0 cells against the cytopathicity of HIV-2 by 50%; details: Human immunodeficiency virus 2, CCRF-CEM
CCRF-CEM = experiment: Cytostatic concentration required to inhibit CEM/0 cells proliferation by 50%; format: functional; details: Homo sapiens
[5] = test system: Human immunodeficiency virus 1; experiment: Concentration required to protect CEM/0 cells against the cytopathicity of HIV-1 by 50%; format: functional, organism-based; details: Human immunodeficiency virus 1, CCRF-CEM
Procedure, shortened: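 CEM/0 or CEM/TK⁻ cells at 250,000 cells/mL were infected with HIV-1 (~20 CCID₅₀/mL) or HIV-2 (~100 CCID₅₀/mL). Cells were mixed with an equal volume of diluted compound and incubated 4 days at 37 °C, then scored for giant cell formation. EC₅₀ is the concentration (μM) giving 50% inhibition of HIV-induced cytopathicity. Values are the mean of 2–4 independent experiments.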

| SMILES | EC50 [1] [µM] | Selectivity index [2] | logD [3] | EC50 [4] [µM] | CC50 (CCRF-CEM) [µM] | EC50 [5] [µM] |
| --- | --- | --- | --- | --- | --- | --- |
| COC(=O)C(C)NP(=O)(OC[C@@H]1C=C[C@H](n2cc(C)c(=O)[nH]c2=O)O1)Oc1ccc(Cl)c(Cl)c1 (stereo partly specified) | 0.03 | 1313 | 2.15 | 0.03 | 21 | 0.016 |
| COC(=O)C(C)NP(=O)(OC[C@@H]1C=C[C@H](n2cc(C)c(=O)[nH]c2=O)O1)Oc1ccc(F)cc1 (stereo partly specified) | 0.022 | 490 | 1.1 | 0.06 | 26 | 0.053 |
| COC(=O)C(C)NP(=O)(OC[C@@H]1C=C[C@H](n2cc(C)c(=O)[nH]c2=O)O1)Oc1ccc(I)cc1 (stereo partly specified) | 0.029 | 1154 | 1.93 | 0.015 | 15 | 0.013 |
| COC(=O)C(C)NP(=O)(OC[C@@H]1C=C[C@H](n2cc(C)c(=O)[nH]c2=O)O1)Oc1ccc(Br)cc1 (stereo partly specified) [STAMPIDINE] | 0.018 | 1889 | 1.6 | 0.016 | 17 | 0.009 |
| COC(=O)C(C)NP(=O)(OC[C@@H]1C=C[C@H](n2cc(C)c(=O)[nH]c2=O)O1)Oc1ccc(C)cc1 (stereo partly specified) | 0.025 | 850 | 1.19 | 0.05 | 34 | 0.04 |
| COC(=O)C(C)NP(=O)(OC[C@@H]1C=C[C@H](n2cc(C)c(=O)[nH]c2=O)O1)Oc1cccc(Cl)c1 (stereo partly specified) | 0.04 | 1040 | 1.42 | 0.057 | 26 | 0.025 |
| COC(=O)C(C)NP(=O)(OC[C@@H]1C=C[C@H](n2cc(C)c(=O)[nH]c2=O)O1)Oc1ccc(C(C)=O)cc1 (stereo partly specified) | 0.05 | 363 | 0.9 | 0.1 | 40 | 0.11 |
| COC(=O)C(C)NP(=O)(OC[C@@H]1C=C[C@H](n2cc(C)c(=O)[nH]c2=O)O1)Oc1ccccc1Cl (stereo partly specified) | 0.065 | 2611 | 1.37 | 0.029 | 47 | 0.018 |
| Cc1cn([C@H]2C=C[C@@H](CO)O2)c(=O)[nH]c1=O [STAVUDINE] | 33 | 267 | -0.59 | 0.77 |  | 0.651 |
| COC(=O)C(C)NP(=O)(OC[C@@H]1C=C[C@H](n2cc(C)c(=O)[nH]c2=O)O1)Oc1cccc(C(C)=O)c1 (stereo partly specified) | 0.045 | 625 | 0.92 | 0.09 | 50 | 0.08 |
| COC(=O)C(C)NP(=O)(OC[C@@H]1C=C[C@H](n2cc(C)c(=O)[nH]c2=O)O1)Oc1cccc(Br)c1 (stereo partly specified) | 0.014 | 867 | 1.64 | 0.016 | 13 | 0.015 |
| COC(=O)C(C)NP(=O)(OC[C@@H]1C=C[C@H](n2cc(C)c(=O)[nH]c2=O)O1)Oc1ccc(C(F)(F)F)cc1 (stereo partly specified) | 0.018 | 1300 | 1.77 | 0.01 | 13 | 0.01 |
| COC(=O)C(C)NP(=O)(OC[C@@H]1C=C[C@H](n2cc(C)c(=O)[nH]c2=O)O1)Oc1ccc(C#N)cc1 (stereo partly specified) | 0.09 | 400 | 0.91 | 0.13 | 60 | 0.15 |
| COC(=O)C(C)NP(=O)(OC[C@@H]1C=C[C@H](n2cc(C)c(=O)[nH]c2=O)O1)Oc1ccc(Cl)cc1 (stereo partly specified) | 0.006 | 2200 | 1.43 | 0.007 | 11 | 0.005 |
| COC(=O)C(C)NP(=O)(OC[C@@H]1C=C[C@H](n2cc(C)c(=O)[nH]c2=O)O1)Oc1ccc(OC)cc1 (stereo partly specified) | 0.047 | 614 | 1.09 | 0.053 | 35 | 0.057 |
| COC(=O)C(C)NP(=O)(OC[C@@H]1C=C[C@H](n2cc(C)c(=O)[nH]c2=O)O1)Oc1cccc(C(F)(F)F)c1 (stereo partly specified) | 0.0054 | 1077 | 1.57 | 0.013 | 14 | 0.013 |
| COC(=O)C(C)NP(=O)(OC[C@@H]1C=C[C@H](n2cc(C)c(=O)[nH]c2=O)O1)Oc1ccc([N+](=O)[O-])cc1 (stereo partly specified) | 0.09 | 562 | 0.9 | 0.19 | 73 | 0.13 |
| COC(=O)c1ccc(OP(=O)(NC(C)C(=O)OC)OC[C@@H]2C=C[C@H](n3cc(C)c(=O)[nH]c3=O)O2)cc1 (stereo partly specified) | 0.025 | 1240 | 1.01 | 0.022 | 31 | 0.025 |
| COC(=O)C(C)NP(=O)(OC[C@@H]1C=C[C@H](n2cc(C)c(=O)[nH]c2=O)O1)Oc1cccc(F)c1 (stereo partly specified) | 0.065 | 1667 | 1.08 | 0.035 | 30 | 0.018 |
| COC(=O)C(C)NP(=O)(OC[C@@H]1C=C[C@H](n2cc(C)c(=O)[nH]c2=O)O1)Oc1ccc(OC(F)(F)F)cc1 (stereo partly specified) | 0.03 | 2429 | 1.86 | 0.03 | 34 | 0.014 |
| COC(=O)C(C)NP(=O)(OC[C@@H]1C=C[C@H](n2cc(C)c(=O)[nH]c2=O)O1)Oc1ccccc1 (stereo partly specified) | 0.075 | >1333 | 1.04 | 0.075 | > 100 | 0.075 |
| COC(=O)C(C)NP(=O)(OC[C@@H]1C=C[C@H](n2cc(C)c(=O)[nH]c2=O)O1)Oc1cccc(I)c1 (stereo partly specified) | 0.016 | 3125 | 1.78 | 0.007 | 25 | 0.008 |
